Compound activity from PubChem.
GSK3A inh – blockers of GSK3A enzyme activity – biochemical, luminescence, cell-free homogeneous, HTS, primary screen. inhibition, % at 10 µM. Glycogen synthase kinase-3 alpha (Homo sapiens), P49840. AID 2650, 2010. 0.1% of 320,000 active. GSK-3 alpha kinase, ADP-Glo luminescence, 60 min;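 active = more than half of replicates show inhibition above 20%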;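 note: GST-tagged GSK-3 alpha with peptide substrate and 25 µM ATP; 0% = DMSO neutral wells and 100% = GW8510 positive control wells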
LANA-H2B inh – blockers of LANA interaction with H2A/H2B – biochemical, FP readout, HTS, primary screen; Protein LANA1 (Human herpesvirus 8 type P (isolate GK18)), Q9QR71; cell-free LANA-H2A/H2B peptide, fluorescence polarization; inhibition, % (test concentration not listed); 0.6% of 320,000 active; AID 2629, 2010; in the data active = inhibition mostly above about 10%, no sharp cut-off; inactive = mostly below about 6.7%
Target sequence (Q9QR71 whole entry, looked up): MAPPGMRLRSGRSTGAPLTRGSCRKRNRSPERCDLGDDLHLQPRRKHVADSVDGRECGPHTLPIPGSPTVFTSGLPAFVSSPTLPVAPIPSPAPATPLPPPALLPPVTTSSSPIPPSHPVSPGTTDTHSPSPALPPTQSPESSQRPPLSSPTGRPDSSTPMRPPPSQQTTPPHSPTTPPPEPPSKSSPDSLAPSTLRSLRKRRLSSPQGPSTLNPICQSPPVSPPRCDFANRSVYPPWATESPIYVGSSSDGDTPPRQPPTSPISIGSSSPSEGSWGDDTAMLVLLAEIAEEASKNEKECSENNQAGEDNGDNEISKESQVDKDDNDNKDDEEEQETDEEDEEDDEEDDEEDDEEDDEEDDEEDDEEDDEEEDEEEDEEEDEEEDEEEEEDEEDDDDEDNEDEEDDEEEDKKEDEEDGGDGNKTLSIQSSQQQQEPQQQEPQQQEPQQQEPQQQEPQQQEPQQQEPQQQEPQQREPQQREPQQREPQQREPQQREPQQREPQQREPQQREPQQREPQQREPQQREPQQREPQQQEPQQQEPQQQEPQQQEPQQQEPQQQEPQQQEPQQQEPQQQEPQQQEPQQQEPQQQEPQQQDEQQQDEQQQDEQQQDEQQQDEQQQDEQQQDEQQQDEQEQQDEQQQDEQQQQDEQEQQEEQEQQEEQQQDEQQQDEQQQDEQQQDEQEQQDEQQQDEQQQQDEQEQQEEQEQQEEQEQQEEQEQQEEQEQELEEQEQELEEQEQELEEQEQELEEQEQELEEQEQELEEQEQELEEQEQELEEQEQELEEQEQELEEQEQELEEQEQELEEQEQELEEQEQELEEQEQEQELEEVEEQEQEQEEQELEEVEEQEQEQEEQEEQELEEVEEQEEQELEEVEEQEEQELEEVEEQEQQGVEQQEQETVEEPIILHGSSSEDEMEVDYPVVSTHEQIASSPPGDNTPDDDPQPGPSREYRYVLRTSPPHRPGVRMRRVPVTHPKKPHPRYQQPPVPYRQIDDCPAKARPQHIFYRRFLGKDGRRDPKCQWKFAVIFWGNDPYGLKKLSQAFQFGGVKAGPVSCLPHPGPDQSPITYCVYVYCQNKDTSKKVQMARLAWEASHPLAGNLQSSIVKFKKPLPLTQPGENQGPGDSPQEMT
H9c2 TAG inh – inhibitors of triacylglycerol accumulation, primary screen, cell-based, uHTS, fluorescence, H9c2 | H9c2 cells, Nile Red lipid (TAG) fluorescence; cells loaded with 200 µM oleic acid | inhibition, % at 12.5 µM | 0.66% of 230,000 active | AID 651582, 2012;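 active = pattern-corrected inhibition of lipid staining of at least 50% with the nuclear-stain viability signal not falling by more than 50%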;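 note: 0% = DMSO wells and 100% = triacsin C control wells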
GSK3B inh – human GSK3beta kinase inhibitors, primary screen, biochemical, cell-free homogeneous, HTS; AID 2097, 2009; Glycogen synthase kinase-3 beta (Homo sapiens), P49841; GST-GSK3beta kinase, ADP-Glo luminescence, 60 min; hits give low values; 0.038% of 300,000 active; activity score (negative = inhibition), % at 10 µM;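 active = more than half of replicate wells score below -50%, meaning over 50% inhibition versus plate controls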;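 note: 0% = median DMSO wells and -100% = median GW8510 positive control wells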
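Assay system: GST-fused GSK3beta enzyme, cell-free / Medium: Tris pH 7.5 buffer with MgCl2, DTT, BSA, heparin / Also added: peptide substrate plus 25 µM ATP (final) / Compound: 10 µM single point / Timing: kinase reaction with compound 60 min at room temperature / Detection: ADP-Glo luminescence / Benchmarks: DMSO neutral wells and GW8510 at 20 µM as positive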
Hep lipid drop – inhibitors of hepatocyte lipid droplet formation, primary screen, imaging, high-throughput imaging, BODIPY stain | 0.4% of 240,000 active | inhibition, % at 6.5 µM | AML12 mouse hepatocytes, oleate lipid droplets;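 active = lipid droplet intensity inhibited by at least 50%, with more than 500 cells counted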
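Material – mouse AML12 hepatocyte cell line, fixed after treatment · Compound dosing – one dose, 6.5 µM compound · Times – compound with oleate, overnight · Measured by – Image-based BODIPY and DAPI two-channel analysis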
STK33 inh – inhibitors of purified STK33 kinase, primary screen, biochemical, ADP-Glo luminescence, homogeneous, cell-free | Serine/threonine-protein kinase 33 (Homo sapiens), Q9BYT3 | MBP phosphorylation | inhibition, % at 10 µM | 0.073% of 320,000 active | AID 2661, 2010;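 active = inhibition at or above 25%, using the most active replicate where run in duplicate; inactive = inhibition below 25%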
* marks the source's active call; other numbers are inactive results; ? = inconclusive; · = no result given; + = active, no number. Rows were chosen to be rich in hits. Some 1.3% of all compounds tested hit in one or more screens of this group.

SMILES | GSK3A inh | LANA-H2B inh | H9c2 TAG inh | GSK3B inh | Hep lipid drop | STK33 inh
CCOC(=O)/C(=C\c1ccccc1)C(=O)c1cc(C(C)=O)c(Nc2ccccc2)s1 | -2 | 5 | · | -3 | 10 | -1
COc1ccc(C2(c3ccc(OC)cc3)NC(=O)N(CC(=O)NC3(C#N)CCCC3)C2=O)cc1 | 0 | 2 | 12 | · | · | 2
CCOC(=O)c1c(C)[nH]c(C(=O)OCC(=O)N2CCN(S(=O)(=O)c3ccc(C)cc3C)CC2)c1C | -2 | 122* | 2 | · | · | 0
Cc1nc(C/C(=N\N)c2ccc(O)cc2O)cs1 | 5 | -3 | 92 | 1 | -15 | 1
COc1ccc(OC)c(S(=O)(=O)Nc2ccccc2C(=O)O)c1 | -2 | -2 | 17 | 1 | -1 | 0
CCn1cc(CCC(=O)NCc2ccccc2OC)c2ccccc21 | 0 | 3 | · | -1 | 4 | 0
Cc1cc(C)cc(NCc2ccncc2)c1 | -2 | 1 | 12 | 0 | -2 | -1
CSCCC(NS(=O)(=O)c1ccc(Cl)cc1)C(=O)OCC(=O)N1CCCc2ccccc21 (centres undefined) | -5 | 0 | -7 | 3 | 1 | -1
Cc1nc(Cl)sc1C(=O)Nc1cccc(Cl)c1 | 8 | -8 | -5 | -1 | -9 | 5
O=C(O)CCCNc1cc(N2CCC3(CC2)OCCO3)c2noc3c2c1C(=O)c1ccccc1-3 | 4 | 38* | · | · | · | 9
CCCOc1ccc(C(=O)OCC(=O)c2c(N)n(C)c(=O)n(C)c2=O)cc1OC | -2 | 3 | -13 | 2 | 1 | -1
COc1ccc2c(c1)c(/C=N/Nc1nc3ccccc3[nH]1)c(C)n2C | -1 | -2 | 50* | -5 | ? | 0
CCOC(=O)C1CCCN(S(=O)(=O)NC[C@H]2O[C@@H](n3cnc4c(N)ncnc43)[C@H](O)[C@@H]2O)C1 (some centres undefined) | 0 | + | -3 | · | · | 1
CC1=Nc2ccccc2N=C(NC(=O)CN2CCN(c3ccc(F)cc3)CC2)C1c1ccccc1 (centres undefined) | -2 | -2 | -14 | 3 | -29 | -1
CC(C)CCOc1cccc(C2c3c(oc4ccccc4c3=O)C(=O)N2CCCN2CCOCC2)c1 (centres undefined) | · | · | 3 | · | · | ·
CC(C)N(Cc1nccn1C)C(=O)CC1C(=O)NCCN1Cc1ccccc1C(F)(F)F (centres undefined) | 1 | 13* | -3 | 1 | -23 | -2
O=C(NC12CC3CC(CC(C3)C1)C2)c1cncc(Br)c1 | 3 | -5 | · | 0 | 9 | -1
CC(=O)Nc1ccc(S(=O)(=O)Nc2ccc(F)c([N+](=O)[O-])c2)cc1 | 0 | -1 | 2 | 3 | 0 | -1
COc1cc(CNc2ccc(N3CCCC3)cc2)cc(Cl)c1OC | -2 | 2 | 54* | 4 | -8 | 1
O=C1N[C@@H](Cc2c[nH]c3ccccc23)COC(=O)[C@H](Cc2ccc(F)cc2)C/C=C\C[C@@H]1CC(=O)N(CCO)Cc1ccccc1 | -4 | -2 | 9 | · | · | -1
CCNc1nc(SCC(=O)OC)nc(N2CCOCC2)n1 | -1 | 2 | -24 | -2 | · | 1
CCOc1ccc(N(CC(=O)Nc2cccc(N(C)S(C)(=O)=O)c2)S(=O)(=O)c2ccccc2)cc1 | 1 | 25* | · | 3 | -18 | -2
Cc1cc([N+](=O)[O-])cc2c1NC(=O)C2(O)N1CCOCC1 (centres undefined) | 2 | 58* | · | 1 | 3 | 0
O=C(COC(=O)c1ccc(O)cc1)c1ccc2c(c1)OCCO2 | · | · | -16 | · | · | ·
Cc1cc(C)n(/C(=C\N(C)C)C(=O)c2cccc([N+](=O)[O-])c2)n1 | 1 | 0 | · | -1 | -4 | 0
SMILES | GSK3A inh | LANA-H2B inh | H9c2 TAG inh | GSK3B inh | Hep lipid drop | STK33 inh
C=CCC[C@H](Cc1ccc(F)cc1)C(=O)OC[C@@H](Cc1c[nH]c2ccccc12)NC(=O)[C@H](CC=C)CC(=O)N(CCO)Cc1ccccc1 | 2 | 0 | 57* | · | · | 1
O=c1c(Br)ccc(Br)cc1Br | · | · | 99* | · | · | ·
CN(CCC1CCOCC1)C(=O)CC1C(=O)NCCN1Cc1c(F)cccc1Cl (centres undefined) | 1 | 40* | -7 | 2 | 5 | 0
CCCc1ccc(C(=O)CCC(=O)O)cc1 | -3 | + | 7 | 4 | · | 0
Cc1cccc(NC(=O)[C@@H]2CCCN2S(=O)(=O)c2ccc(Cl)cc2)c1 | -2 | 3 | -8 | · | · | 1
CC[C@]12c3[nH]c4ccccc4c3CCN1C(=O)C(CC(=O)NC(C)(C)C)C[C@@H]2C(=O)N1CCN(C(=O)C2CC2)CC1 (some centres undefined) | -1 | 183* | -3 | · | · | -1
COc1ccccc1NC(=O)c1ccc(NC(=O)COC(=O)C2CC2C)cc1 (centres undefined) | 7 | 19* | · | 5 | 0 | 2
CCN(CC(=O)NCc1cccs1)C(=O)COc1cccc(C(F)(F)F)c1 | 0 | -1 | 3 | · | · | -1
COc1ccc(C(=O)NC2CCN(S(=O)(=O)c3ccccc3)CC2)cc1 | -4 | 0 | -10 | · | 10 | -1
Cc1[nH]c(=O)c(C#N)c(C)c1[N+](=O)[O-] | 3 | 13* | -3 | 1 | 6 | 1
O=C(COC(=O)c1ccc2[nH]c3c(c2c1)CCCC3)Nc1ccccc1Cl | 0 | -1 | 7 | 0 | -4 | 0
Cc1ccc(OCC(=O)Nc2ccc(N3CCOCC3)cc2)c([N+](=O)[O-])n1 | · | -3 | -2 | · | -4 | -1
CCOc1cc(N2CCOCC2)c(OCC)cc1NC(=O)Cn1cnnn1 | 4 | 4 | 5 | · | · | 3
CCN(CC)c1ccc2nc3c4ccccc4c(=O)cc-3oc2c1 | -3 | 5 | · | -3 | 26 | 1
CN(C)C(=O)c1cc([N+](=O)[O-])cc([N+](=O)[O-])c1N(C)C | -2 | 2 | · | 0 | · | -1
Cc1cccc(C(=O)N/N=C/c2ccc(OC3CSC3)cc2)c1 | -6 | 0 | · | -1 | · | 0
C/C(=N\NC(=O)CSc1nc(C)cc(C)n1)c1cccs1 | 1 | 25* | · | 2 | -28 | -1
Clc1ccc(-c2cn3c(n2)CCC3)cc1 | -2 | 0 | · | 2 | · | 1
O=C(/C=C/c1ccc(Br)o1)Nc1nccs1 | 6 | 19* | 20 | -2 | 4 | 12
O=C(CSc1ccccc1)Nc1ccc2c(c1)C(=O)NC2=O | 60* | -6 | · | 1 | -2 | 22
